From PubChem BioAssay AID1027 (Sanford-Burnham Center for Chemical Genomics, 2008)
Out of some 200,000 compounds screened, fewer than 10 were called active.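 The calls were made as follows: active = luciferase activation factor, scaled between plate controls, of at least 2 with compound at 10 µM; inactive = the rest.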 These entries were drawn from the full list.

Each compound was assayed against Luciferin 4-monooxygenase (Photinus pyralis) (UniProt P08659) (assay: FLuc activators, initial screening, artefact control for FLuc-dependent activation tests, biochemical, ATPlite luminescence (AID 1027)). Settings: ATPlite luciferase biochemical, 10 min, at 10 µM, stronger effect = higher value, 0 = ATP-free wells, 1 = DMSO control.
Procedure, shortened: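 test system = cell-free luciferase reagent | medium = PBS as buffer for the ATP substrate | dosing = test compounds dosed from 2 mM stocks in 100% DMSO | incubation = 10 min at ambient temperature | detection = luminescence measurement of luciferase light output | benchmarks = low control with PBS replacing ATP, high control enzyme plus ATP without compound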

Luciferin 4-monooxygenase (Photinus pyralis), sequence (P08659 whole entry, looked up): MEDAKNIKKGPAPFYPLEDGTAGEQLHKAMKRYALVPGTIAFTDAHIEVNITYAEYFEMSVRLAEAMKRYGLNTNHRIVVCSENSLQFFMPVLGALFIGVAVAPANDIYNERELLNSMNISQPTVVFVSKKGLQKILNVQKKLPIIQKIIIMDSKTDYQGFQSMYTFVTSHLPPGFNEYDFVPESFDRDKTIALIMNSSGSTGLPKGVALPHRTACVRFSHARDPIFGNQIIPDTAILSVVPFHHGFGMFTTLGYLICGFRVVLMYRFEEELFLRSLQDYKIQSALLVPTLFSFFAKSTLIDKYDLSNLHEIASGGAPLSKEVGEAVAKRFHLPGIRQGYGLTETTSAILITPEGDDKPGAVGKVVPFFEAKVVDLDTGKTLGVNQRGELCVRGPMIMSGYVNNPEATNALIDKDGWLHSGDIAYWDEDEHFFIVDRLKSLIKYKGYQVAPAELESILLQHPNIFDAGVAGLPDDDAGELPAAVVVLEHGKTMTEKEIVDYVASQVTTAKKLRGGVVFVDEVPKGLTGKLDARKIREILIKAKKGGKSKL

Activation factor, inactive:
Clc1ccc(-c2csc(-c3ccncc3)n2)cc1 0.9
COCCNC(=S)Nc1cc(S(=O)(=O)N2CCOCC2)ccc1N1CCCCC1 1
CC(C)OCCCNC(=O)c1ccc(C2SCC(=O)N2Cc2ccco2)cc1 (centres undefined) 1
COc1cccc(-n2c(=S)[nH]c3c(oc4ccccc43)c2=O)c1 1
CCc1cc(CNC(=O)CC2C(=O)NCCN2CC2CCCCC2)on1 (centres undefined) 1.1
CCCCOC(=O)c1ccc(NC(c2ccc(C)cc2)P(=O)(OC)OC)cc1 (centres undefined) 1
CC1=C(C(=O)Nc2cc(C)ccn2)C(c2cnn(C)c2)C2=C(CC(c3ccccc3)CC2=O)N1 (centres undefined) 1.1
COc1cc(NC(=O)CSc2nnc3ccc(-c4ccncc4)nn23)cc(OC)c1 1
COc1ccc(CN2CCNC(=O)C2CC(=O)N(C)Cc2ccccn2)cc1OC (centres undefined) 1
Cc1cc(C(=O)N/N=C\C(Br)=C\c2ccccc2)c(C)o1 0.8
O=C(Cn1nnc2ccccc2c1=O)NCc1ccc(Cl)cc1 1
O=C1CCCN1CCCNC(=S)Nc1ccc(F)c(Cl)c1 1
Cc1c(CN2CCCC(C(=O)c3cccc(Cl)c3)C2)c(=O)n(-c2ccccc2)n1C (centres undefined) 1
Cc1ccc(-c2csc(NC(=O)Cn3[nH]c(=O)c4ccccc4c3=O)n2)cc1 1
CC[n+]1c(C)n(-c2ccccc2)c2ccc(NC(C)=O)cc21 1
O=S(=O)(c1ccccc1)c1nc(-c2ccccc2F)oc1NCc1cccnc1 1.1
C/C(=N\NC(=S)NCc1ccccc1)c1ccc(Cl)cc1 1
CCCc1cc(-c2nc(-c3ccc(C)cc3)cs2)ccn1 1
CSCC[C@H](NC(=O)OC(C)(C)C)C(=O)N/N=C/c1cc2ccc(C)cc2nc1Cl 1.1
CCOC(=O)c1[nH]c2c(c1-c1ccccc1)C(=O)CC(c1ccc(Cl)cc1)C2 (centres undefined) 1
Cc1ccc(-n2ncc3c(=O)n(-c4ccc(C)c(C)c4)c(-c4ccco4)nc32)cc1 1
COc1cc(NC(=O)COC(=O)CSc2ccc3ccccc3c2)c(C)cc1[N+](=O)[O-] 1.1
CNC(=O)c1[nH]cnc1C(=O)N[C@@H](CC(C)C)C(=O)OCc1ccccc1 1.1
CCN(CCCNC(=O)CCn1c(=O)[nH]c2ccsc2c1=O)c1ccccc1 1
CCc1ccc(C2C(C#N)=C(N)N(N(C)C)C3=C2C(=O)CCC3)s1 (centres undefined) 1
O=C(CCCNS(=O)(=O)c1cccc2nsnc12)NCCN1CCN(c2ccccc2F)CC1 1.1
Cc1ccc(NC(=O)CSc2nc(CSc3ccc(C)cc3)cc(=O)[nH]2)cc1 0.9
Cc1cccc(N2CCN(C(=O)c3cnn4c(C(F)F)cc(-c5ccccc5)nc34)CC2)c1C 1
Cc1ccc(NC(=O)CN2CCCCC2)c2c1CC(C)(C)O2 1
CC[C@H](C)[C@@H](C(=O)N1CCNCC1)n1cc([C@@H](N)Cc2ccc(O)cc2)nn1 1.1
CCN(CC)CCNc1nc(-c2ccc(OC(F)F)cc2)c(C)s1 1
CNC(=O)/C(C#N)=C/c1c(F)cccc1Cl 1
Clc1ccc(-c2cc(C3CCNCC3)[nH]n2)c(Cl)c1 1
COc1ccc(C2=NN(c3nc4ccccc4s3)C(=O)C2)cc1 0.4
CCO[C@H]1OC(C(=O)N2CCCCCCC2)=C[C@@H](c2ccc(C(F)(F)F)cc2)[C@@H]1CCCO 1.1
Cc1nn(Cc2ccc(F)cc2)c(C)c1NC(=O)c1cccnc1Cl 1.1
O=C(CCN1C(=O)c2ccccc2C1=O)C1=NN[C@@H]2C(=O)N(c3ccc(F)cc3)C(=O)[C@H]12 1
CCOc1ccc(-c2ccc(SCC(=O)N3CCOCC3)nn2)cc1 0.2
Cc1scc(C(=O)NNC(=S)NCC(C)C)c1C 1
CCCn1nc(C(=O)N2CCCc3ccccc32)c2ccccc2c1=O 1.1
Cc1ccc2cc(CCNC(=O)c3ccc4c(c3)OCO4)c(=O)[nH]c2c1 1.1
COc1ccc2oc(=O)c(C(=O)NCc3ccccn3)cc2c1 0.9
Cc1ccc2c(c1)C1CN(C)CCC1N2C(=O)c1ccccc1NS(=O)(=O)c1ccc(F)cc1C (centres undefined) 1.1
CCOc1ccc(CCNC(=O)C2=C(C)C(=O)OC23CCC(C)CC3)cc1OCC (centres undefined) 1.1
COc1ccc(NS(=O)(=O)c2ccc(O)c(C(=O)OCC(=O)NC3CCCCC3)c2)cc1 1.1
Cc1cccc(N=Nc2c(O)[nH]c3ccc(F)cc23)c1 0.9
NC1=NC(=O)C(Cc2cccc(Cl)c2)S1 (centres undefined) 1
CN(C)c1ccnc(Nc2ccc(F)cc2)c1C#N 1
COc1ccc(NC(=O)N2CCCC(c3nc(-c4ccc(F)cc4)no3)C2)cc1 (centres undefined) 1
CN1CCN(c2ccc(NC(=O)c3ccc4c(c3)[nH]c(=O)n4Cc3ccc(F)cc3)cc2)CC1 1
COc1ccc(NC(=O)CN2C(=O)C(c3ccccc3)=NC23CCCCCC3)cc1OC 1
CC(NC(=O)COC(=O)c1ccc(Cl)cc1O)c1ccc(F)cc1 (centres undefined) 1
CCOc1cccc(OCCCOc2cccc3cccnc23)c1 1
S=c1[nH]nc(NCCc2ccccc2)s1 0.9
COc1ccc(C(=O)N2CCC(C(=O)Nc3ccc(C)cc3)CC2)cc1 1
COc1cccc(/C=C2\SC(=N)N(c3ccc(F)cc3)C2=O)c1 1.1
O=[N+]([O-])/C(N=Nc1ccccc1)=N\Nc1ccccc1 1.1
COc1ccc(CC(=O)N[C@@H](CCSC)c2nc3ccccc3[nH]2)cc1 1.1
O=C(NCc1ccccn1)c1cc(Br)ccc1Cl 1
CC1CCN(c2ccc(C(=O)Nc3nnc(C4CC4)s3)cc2[N+](=O)[O-])CC1 1
Cc1cccc(N2C(=O)CC(SC(N)=Nc3ccccc3)C2=O)c1 (centres undefined) 1.1
COc1cc(/C=C/CO)cc(OC)c1O[C@@H]1O[C@H](CO)[C@@H](O)[C@H](O)[C@H]1O 1
Cc1ccc2[nH]cc(CCCN3C(=O)c4ccccc4C3=O)c2c1 1
COc1ccc(NC(=O)C(NC(C)=O)C(=O)NCc2ccccc2Cl)cc1 (centres undefined) 1
CC(OC(=O)CCc1nc(=O)c2ccccc2n1C)C(=O)NCc1ccc2c(c1)OCO2 (centres undefined) 1.1
CO/N=C(\N)c1ccc([N+](=O)[O-])cc1 1.1
Cc1ccc(CCCOC(=O)C[N+]2(C)CCCCC2)cc1 1
O=C(Cc1ccccc1)Nc1cccc(C(=O)N/N=C/c2ccco2)c1 0.9
Cc1ccc(CSc2nc3[nH]ncc3c(=O)[nH]2)cc1 0.6
COc1ccccc1NC(=O)C[n+]1ccccc1 1
COc1cc(C(=O)N2C(=O)c3cccc(N)c3C2=O)cc(OC)c1OC 1
CCOC(=O)C1CCCN(C(=O)c2cccc(S(=O)(=O)N3CCOCC3)c2)C1 (centres undefined) 1
COc1cccc(NC(=O)C(Sc2nc3ccccc3c(=O)n2CC(C)C)c2ccccc2)c1 (centres undefined) 1
Cc1cs/c(=N\N=C\c2ccc(O)cc2)n1Cc1ccco1 1
